Like-named read-outs stand apart in the source and are kept apart here. One block for each compound: values may come before it.
Legend:
[1] = type: in vivo, human; conditions: metabolite; for t½: mean (SD); for Tmax: median (minimum, maximum)
Outline: (§1)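 Randomized two-sequence crossover in healthy adults, ≥10-day washout. Single oral 4-mg rosiglitazone was given alone on day 1, or on day 3 of the test compound regimen (1250 mg loading dose on day 1, then 750 mg once daily for 7 more days), after a 10-h fast. K2EDTA blood was drawn predose to 120 h and plasma stored at ~−70°C. LC-MS/MS, LLOQ 0.500 ng/mL. GMR (90%CI) came from a linear mixed effect model.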

[2] = type: in vivo, human; conditions: for AUC / AUC_%Extrap_obs: geometric mean (CV%)
Outline: as §1

[3] = Safety and tolerability in phase 1 study; type: in vivo, human
Outline: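 Healthy adults in a two-period crossover: single oral 4-mg rosiglitazone alone, and the test compound (1250 mg on day 1, 750 mg daily for 7 days) with rosiglitazone on day 3. Dosing was fasted. Adverse events were recorded from informed consent until 14 days after the last dose and graded by intensity.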

[4] = phase 1 drug‐drug interaction study; cited from earlier work
CYP2C8 [5] = conditions: inhibition of CYP2C8‐mediated N‐desethyl‐amodiaquine activity; ref Wring SA, Park SM, unpublished data on file; cited from earlier work
CYP2C8 [6] = assay: In vitro CYP2C8 inhibition; type: in vitro ADME
Candida species = conditions: in vivo murine models for invasive fungal infections with Candida species; cited from earlier work
[7] = Phase 1 study: plasma PK of SCY‐078 after loading dose and repeat daily doses; type: in vivo, human
Outline: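 Healthy adults fasted 10 h, then took the oral test compound: 1250-mg loading dose on day 1, then 750 mg once daily for 7 more days. Blood was drawn predose and 0.5–24 h on day 1, predose and 0.5–16 h on day 3, and as troughs before dosing on days 4–8. K2EDTA plasma was centrifuged at 2000 g and stored at ~−70°C. Validated LC-MS/MS, LLOQ 5.00 ng/mL.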

other CYP isoforms = conditions: ref Wring SA, Park SM, unpublished data on file; cited from earlier work
[8] = cited from earlier work
[9] = tested on: Candida and Aspergillus species clinical isolates; conditions: cited from earlier work
[10] = rosiglitazone 4 mg + SCY‐078 750 mg, day 3, n = 17, geometric mean (CV%)
[11] = rosiglitazone 4 mg + SCY‐078 750 mg, day 3, n = 17
[12] = rosiglitazone 4 mg alone, day 1, n = 17, geometric mean (CV%)
[13] = rosiglitazone 4 mg alone, day 1, n = 17
[14] = both, human, plasma, oral, 4 mg
[15] = all treatments pooled, 24 subjects
[16] = both, human, plasma, po, 1250 mg

AUC ([1]; 0 to infinity, rosiglitazone 4 mg + SCY‐078 750 mg, day 3, n = 17, geometric mean (CV%)): 2260 (15.5) μg·hr/mL | AUC0‐24h GMR rosiglitazone + SCY‐078 vs rosiglitazone alone ([1]; geometric mean ratio (90%CI)): 0.97 (0.89‐1.06) | AUC0‐last GMR rosiglitazone + SCY‐078 vs rosiglitazone alone ([1]; geometric mean ratio (90%CI)): 1.03 (0.95‐1.12) | AUC GMR rosiglitazone + SCY‐078 vs rosiglitazone alone ([1]; geometric mean ratio (90%CI)): 1.03 (0.95‐1.12) | Cmax GMR rosiglitazone + SCY‐078 vs rosiglitazone alone ([1]; geometric mean ratio (90%CI)): 0.97 (0.88‐1.07) | AUC0‐24h [1, 10]: 1.31 µg·h/mL | AUC0‐last [1, 10]: 2.24 µg·h/mL | AUC_%Extrap_obs [1, 10]: 0.90 (45.6) % | Cmax [1, 10]: 70.4 (16.4) ng/mL | t½ [1, 11]: 15.2 (2.3) h | Tmax [1, 11]: 8.0 (6.0, 16.0) h | AUC0‐24h [1, 12]: 1.34 µg·h/mL | AUC0‐last [1, 12]: 2.17 µg·h/mL | AUC_%Extrap_obs [1, 12]: 0.91 (52.4) % | Cmax [1, 12]: 72.8 (17.6) ng/mL | t½ [1, 13]: 14.5 (2.4) h | Tmax [1, 13]: 6.0 (4.0, 12.0) h
Compound: O=C1NC(=O)C(Cc2ccc(OCCNc3ccccn3)cc2)S1 (stereo not shown) [N‐Desmethylrosiglitazone, N‐desmethylrosiglitazone]

Compound: CN(CCOc1ccc(CC2SC(=O)NC2=O)cc1)c1ccccn1 (stereo not shown) [Rosiglitazone, rosiglitazone]
Cmax [2, 14]: 295 ng/mL | Tmax [2, 14]: 0.5 h | half-life [2, 14]: 3.7 h | AUC ([2]; both, human, plasma, oral, AUC0‐24h, rosiglitazone 4 mg + SCY‐078 750 mg, day 3, n = 17): 1420 µg·h/mL | AUC ([2]; both, human, plasma, oral, AUC0‐last, rosiglitazone 4 mg + SCY‐078 750 mg, day 3, n = 17): 1440 µg·h/mL | AUC0‐24h GMR rosiglitazone + SCY‐078 vs rosiglitazone alone ([2]; geometric mean ratio (90%CI)): 0.98 (0.89‐1.08) | AUC0‐last GMR rosiglitazone + SCY‐078 vs rosiglitazone alone ([2]; geometric mean ratio (90%CI)): 0.99 (0.90‐1.10) | AUC GMR rosiglitazone + SCY‐078 vs rosiglitazone alone ([2]; geometric mean ratio (90%CI)): 0.99 (0.90‐1.10) | Cmax GMR rosiglitazone + SCY‐078 vs rosiglitazone alone ([2]; geometric mean ratio (90%CI)): 0.80 (0.70‐0.90) | AUC_%Extrap_obs [2, 11]: 0.71 (62.2) % | AUC_%Extrap_obs [2, 13]: 0.58 (74.3) % | treatment‐emergent AE: diarrhea ([3]; all treatments pooled (rosiglitazone alone and with SCY‐078), 24 subjects): 58.3% | serious AEs and deaths [3, 15]: no serious AEs | treatment‐emergent AE: abdominal pain [3, 15]: 41.7% | treatment‐emergent AE: contact dermatitis [3, 15]: 8.3% | treatment‐emergent AE: dizziness [3, 15]: 8.3% | treatment‐emergent AE: headache [3, 15]: 16.7% | treatment‐emergent AE: menstruation irregularity [3, 15]: 12.5% | treatment‐emergent AE: nausea [3, 15]: 41.7% | treatment‐emergent AE: somnolence [3, 15]: 8.3% | treatment‐emergent AE: vomiting [3, 15]: 25% | tolerability ([3]; rosiglitazone in the presence and absence of repeat doses of SCY‐078, healthy subjects): generally well tolerated

Compound: CC(C)[C@@H](C)[C@@]1(C)CC[C@]2(C)[C@H]3CC[C@@H]4[C@@]5(COC[C@@]4(C)[C@@H](OC[C@](C)(N)C(C)(C)C)[C@H](n4ncnc4-c4ccncc4)C5)C3=CC[C@@]2(C)[C@@H]1C(=O)O [SCY‐078]
interaction with tacrolimus [4]: no clinically relevant interaction | IC50 (CYP2C8 [5]): ~300 nM | unbound concentration in plasma as % of the CYP2C8 IC50 (CYP2C8 [6]; day 3 Cmax, based on 99.7% binding to plasma proteins): ~3% | plasma Cmax exceeds the in vitro CYP2C8 IC50 (CYP2C8 [6]; day 3 total Cmax vs IC50): approximately 4 fold | efficacy target exposure (Candida species): 11.2 μg·h^2/mL | Tmax ([7]; both, human, plasma, oral): 6 h | AUC [7, 16]: 11.6 µg·h/mL | Tmax [7, 16]: 6 h | concentration at 24 h [7, 16]: 294 ng/mL | Cmax ([7]; both, human, plasma, po, 1250 mg, Cmax, day 1, oral 1250‐mg loading dose, fasted, geometric mean (CV%)): 783 ng/mL | maximum concentration in plasma ([7]; day 3, once‐daily oral regimen, molar equivalent of ∼0.93 μg/mL): 1.28 µM | absorption ([7]; following the loading dose and repeated daily doses): well absorbed | IC50 values for other CYP isoforms, fold higher than CYP2C8 (other CYP isoforms): > 5 fold | binding to plasma proteins [8]: 99.7% | in vitro activity against Candida and Aspergillus species clinical isolates [9]: potent in vitro activity | activity against azole‐resistant, most echinocandin‐resistant, and multidrug‐resistant strains of Candida species ([9]; in vitro): retained activity

Reference: publication PMC6175093 (Journal of Clinical Pharmacology, 2018)
